Several values for one entry are separate records, joined by “and”; a condition that tells them apart may be missing. Equal entries are not always repeated.
Tests used:
Mus musculus [1] = experiment: Ataxia was measured in mice after sc administration at given dose; type: functional
In short: (§1)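 Mice in groups of 10 received drug sc in 0.9% saline and were watched 20 min for overt toxicity before chloroform exposure. At least three doses were given.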

Mus musculus [2] = species on record: Mus musculus; experiment: Percentage toxicity measured as loss of righting reflex.; type: organism-based; details: in vivo
In short: (§2)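 Mice (groups of 10) were dosed sc with drug in 0.9% saline and watched for 20 min for overt toxicity (ataxia, convulsions, loss of righting reflex, death) before chloroform exposure.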

Mus musculus [3] = species on record: Mus musculus; experiment: Percentage toxicity measured as convulsions.; type: organism-based; details: in vivo; in short: as §2
Mus musculus [4] = experiment: Protection against chloroform induced arrhythmias was measured in mice after sc administration at given dose; type: functional
In short: (§3)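 Groups of 10 unanesthetized mice got sc injection of drug in 0.9% saline. After 20 min observation they were placed one by one in chloroform-vapor-saturated air. When breathing stopped, the thorax was opened and the heart inspected by eye; coordinated ventricular contractions counted as protected.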

[5] = Percentage toxicity measured as death of mice.; type: organism-based; design: concentration or dose not given beside the values; details: mouse, in vivo; read-out: Death
Mus musculus [6] = species on record: Mus musculus; experiment: Percentage toxicity measured as ataxia.; type: organism-based; details: in vivo; in short: as §2
Mus musculus [7] = experiment: Protection against chloroform induced arrhythmias in mice after subcutaneous administration at 100 mg/kg dose.; type: functional; in short: as §3
Canis familiaris [8] = experiment: % ectopic beats was measured in anesthetized dog at 0.053 dose; type: functional, Canis lupus familiaris, Heart; details: in the assay text read “unanesthetized” for “anesthetized”
In short: (§4)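 Adult female dogs (6.7–14.5 kg) had the left anterior descending coronary artery ligated in two stages the day before testing. Dogs were unanesthetized. Ectopic beats (% of ventricular rate) and mean arterial pressure were read at maximal antiarrhythmic effect against the cumulative dose.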

Canis familiaris [9] = experiment: MABP value was measured in anesthetized dog at 0.053 dose; type: functional, Canis lupus familiaris; details: in the assay text read “unanesthetized dog” for “anesthetized dog”
In short: (§5)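 Adult female dogs (6.7–14.5 kg) had two-stage ligation of the left anterior descending coronary artery the day before testing. After control ventricular rate, % ectopic beats and mean arterial pressure were recorded, the drug (HCl salt, isotonic solution) was infused iv without anesthesia at 0.1, 0.5 or 1.0 (mg/kg)/min, mostly 0.5. Infusion continued until the arrhythmia was abolished or cardiovascular/CNS toxicity appeared. Cumulative dose is given in mmol/kg; toxicity included convulsion and P-R prolongation ≥25%.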

Canis familiaris [10] = species on record: Canis familiaris; experiment: (§6) The dose at which toxicity was measured; type: organism-based, Canis lupus familiaris; design: unit: mmol/kg; details: dog, in vivo; in short: as §5
Canis familiaris [11] = experiment: Ventricular rate was measured in anesthetized dog at 0.026 dose; type: functional, Canis lupus familiaris, Heart
Canis familiaris [12] = species on record: Canis familiaris; experiment: as §6; type: organism-based, Canis lupus familiaris; details: dog, in vivo; in short: as §5
Canis familiaris [13] = experiment: % ectopic beats was measured in anesthetized dog at 0.026 dose; type: functional, Canis lupus familiaris, Heart; details: in the assay text read “unanesthetized” for “anesthetized”; in short: as §4
Canis familiaris [14] = experiment: MABP value was measured in anesthetized dog at 0.026 dose; type: functional, Canis lupus familiaris; details: in the assay text read “unanesthetized dog” for “anesthetized dog”; in short: as §4
Canis familiaris [15] = experiment: Ventricular rate was measured in anesthetized dog at 0.053 dose; type: functional, Canis lupus familiaris, Heart; details: in the assay text read “unanesthetized dog” for “anesthetized dog”; in short: as §5
Canis familiaris [16] = experiment: % ectopic beats was measured in anesthetized dog at 0.029 dose.; type: functional, Canis lupus familiaris, Heart; details: in the assay text read “unanesthetized” for “anesthetized”; in short: as §4
Canis familiaris [17] = species on record: Canis familiaris; experiment: Toxicity of blood level was measured; type: organism-based, Canis lupus familiaris; details: dog, in vivo
In short: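 In coronary-ligated conscious dogs under iv infusion, blood was sampled at toxicity. Drug was extracted with methylene chloride at pH 10.3 (ammonium citrate/ammonia) with another analogue as internal standard, then derivatized with heptafluorobutyrylimidazole. Assay was GC-FID on 3% JXR, quantified from drug/internal standard peak-height ratio against standard curves; results in μmol/mL.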

Canis familiaris [18] = experiment: MABP value was measured in anesthetized dog at 0.042 dose.; type: functional, Canis lupus familiaris; details: in the assay text read “unanesthetized dog” for “anesthetized dog”; in short: as §5
Canis familiaris [19] = experiment: Ventricular rate was measured in anesthetized dog at 0.005 dose; type: functional, Canis lupus familiaris, Heart; details: in the assay text read “unanesthetized dog” for “anesthetized dog”; in short: as §5
Canis familiaris [20] = experiment: % ectopic beats was measured in anesthetized dog at 0.021d ose.; type: functional, Canis lupus familiaris, Heart; details: in the assay text read “unanesthetized” for “anesthetized”; in short: as §4
Canis familiaris [21] = experiment: % ectopic beats was measured in anesthetized dog at 0.026 dose.; type: functional, Canis lupus familiaris, Heart; details: in the assay text read “unanesthetized” for “anesthetized”; in short: as §4
Canis familiaris [22] = species on record: Canis familiaris; experiment: Toxicity of the compound; type: organism-based, Canis lupus familiaris; details: dog, in vivo; in short: as §5
Mus musculus [23] = experiment: Protection against chloroform induced arrhythmias was measured in mice after sc administration at given dose.; type: functional; details: Mus musculus, sc; read-out: ED50; in short: as §3
Canis familiaris [24] = experiment: MABP value was measured in anesthetized dog at 0.017 dose.; type: functional, Canis lupus familiaris; details: in the assay text read “unanesthetized dog” for “anesthetized dog”; in short: as §4
Canis familiaris [25] = experiment: Ventricular rate was measured in anesthetized dog at 0.029 dose; type: functional, Canis lupus familiaris, Heart; details: in the assay text read “unanesthetized dog” for “anesthetized dog”; in short: as §5
Canis familiaris [26] = experiment: % ectopic beats was measured in anesthetized dog at 0.017 dose.; type: functional, Canis lupus familiaris, Heart; details: in the assay text read “unanesthetized” for “anesthetized”; in short: as §4
Canis familiaris [27] = experiment: Blood level was measured in anesthetized dog at 0.029 dose.; type: functional, Canis lupus familiaris
Canis familiaris [28] = experiment: MABP value was measured in anesthetized dog at 0.029 dose.; type: functional, Canis lupus familiaris; details: in the assay text read “unanesthetized dog” for “anesthetized dog”; in short: as §4
Canis familiaris [29] = species on record: Canis familiaris; experiment: Blood level was measured in […] at 0.017 dose.; type: functional, Canis lupus familiaris
Canis familiaris [30] = experiment: MABP value was measured in anesthetized dog at 0.026 dose.; type: functional, Canis lupus familiaris; details: in the assay text read “unanesthetized dog” for “anesthetized dog”; in short: as §4
Canis familiaris [31] = experiment: Ventricular rate was measured in anesthetized dog at 0.042 dose; type: functional, Canis lupus familiaris, Heart; details: in the assay text read “unanesthetized dog” for “anesthetized dog”; in short: as §5
Canis familiaris [32] = experiment: MABP value was measured in anesthetized dog at 0.005 dose.; type: functional, Canis lupus familiaris; details: in the assay text read “unanesthetized dog” for “anesthetized dog”; in short: as §4
Canis familiaris [33] = experiment: % ectopic beats was measured in anesthetized dog at 0.042 dose.; type: functional, Canis lupus familiaris, Heart; details: in the assay text read “unanesthetized” for “anesthetized”; in short: as §4
Canis familiaris [34] = species on record: Canis familiaris; experiment: The dose at which toxicity was measured.; type: organism-based, Canis lupus familiaris; details: dog, in vivo; in short: as §5
Canis familiaris [35] = experiment: Ventricular rate was measured in anesthetized dog at 0.021 dose; type: functional, Canis lupus familiaris, Heart; details: in the assay text read “unanesthetized dog” for “anesthetized dog”; in short: as §5
Canis familiaris [36] = experiment: Ventricular rate was measured in anesthetized dog at given 0.017 dose; type: functional, Canis lupus familiaris, Heart; details: in the assay text read “unanesthetized” for “anesthetized”
In short: (§7)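 Adult female dogs (6.7–14.5 kg) had ventricular arrhythmias from two-stage ligation of the left anterior descending coronary artery the day before. Ventricular rate (bpm) was read at maximal antiarrhythmic effect against cumulative dose.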

Canis familiaris [37] = experiment: % ectopic beats was measured in anesthetized dog at 0.005 dose.; type: functional, Canis lupus familiaris, Heart; details: in the assay text read “unanesthetized” for “anesthetized”; in short: as §4
Canis familiaris [38] = experiment: MABP value was measured in anesthetized dog at 0.021d ose.; type: functional, Canis lupus familiaris; details: in the assay text read “unanesthetized dog” for “anesthetized dog”; in short: as §4
Mus musculus [39] = experiment: Ataxia was measured in mice after sc administration at given dose.; type: functional; in short: as §1
Canis familiaris [40] = experiment: Ventricular rate was measured in anesthetized dog at 0.32+/-0.11 dose; type: functional, Canis lupus familiaris, Heart; details: in the assay text read “unanesthetized” for “anesthetized”; in short: as §7
Canis familiaris [41] = experiment: % ectopic beats was measured in unanesthetized dog at 0.32+/-0.11 dose; 2+/-2
Canis familiaris [42] = experiment: MABP value was measured in anesthetized dog at 0.32+/-0.11 dose.; type: functional, Canis lupus familiaris

In the case of `CCN(CC)CCCCN1C(=O)CC2(CCCc3ccccc32)C1=O` (stereo not given), the ED50 (Mus musculus [1]) is reported as 180 µmol/kg, the “Loss of righting reflex” value (Mus musculus [2]) is reported as 0% and the Convulsion (Mus musculus [3]) is reported as 0%. For the same compound, the ED50 (Mus musculus [4]) was 180 µmol/kg, the mortality [5] was 0% and the Ataxia (Mus musculus [6]) was 100%. It also gave a Protection (Mus musculus [7]) of 90%.

For `CCN(CC)CCCN1C(=O)CC2(CCCc3ccccc32)C1=O` (stereo not given), the ED50 (Mus musculus [1]) was 190 µmol/kg, the “Loss of righting reflex” value (Mus musculus [2]) was 0% and the Convulsion (Mus musculus [3]) was 0%. For the same compound, the ED50 (Mus musculus [4]) was 200 µmol/kg, the mortality [5] was 0% and the Ataxia (Mus musculus [6]) was 100%. For the same compound, the Protection (Mus musculus [7]) was 80%.

`CCN(CC)CCN1C(=O)CC2(CCCc3ccc(O)cc32)C1=O` (stereo not given) gave an Etopic beats (Canis familiaris [8]) of 7%, an MABP (Canis familiaris [9]) of 135 mmHg and a Cumulative dose (Canis familiaris [10]) of 0.026 mM/kg. For the same compound, the Ventricular rate (Canis familiaris [11]) was 132 beats min-1, the Cumulative dose (Canis familiaris [12]) was 0.042 and the “Loss of righting reflex” value (Mus musculus [2]) was 0%. The Convulsion (Mus musculus [3]) was 0%, the ED50 (Mus musculus [4]) was 150 µmol/kg and the Etopic beats (Canis familiaris [13]) was 3%. It also gave an MABP (Canis familiaris [14]) of 130 mmHg, a mortality [5] of 0% and an Ataxia (Mus musculus [6]) of 0%. The Protection (Mus musculus [7]) was 90% and the Ventricular rate (Canis familiaris [15]) was 102 beats min-1.

Work on `CCN(CC)CCCCN1C(=O)CC2(CCCc3ccc(O)cc32)C1=O` (stereo not given) yielded an Etopic beats (Canis familiaris [16]) of 0%, a Blood level (Canis familiaris [17]) greater than 28 µM and an MABP (Canis familiaris [18]) of 100 mmHg. The Ventricular rate (Canis familiaris [19]) was 162 beats min-1, the Etopic beats (Canis familiaris [20]) was 0% and the Etopic beats (Canis familiaris [21]) was 0%. For the same compound, the Blood level (Canis familiaris [22]) was 0.01 uM ml-1, the ED50 (Mus musculus [23]) was 130 µmol/kg and the MABP (Canis familiaris [24]) was 95 mmHg. For the same compound, the Cumulative dose (Canis familiaris [10]) was > 0.058 and > 0.126, the Ventricular rate (Canis familiaris [25]) was 141 beats min-1 and the Ventricular rate (Canis familiaris [11]) was 132 beats min-1. The Etopic beats (Canis familiaris [26]) was 2%, the “Loss of righting reflex” value (Mus musculus [2]) was 0% and the Blood level (Canis familiaris [27]) was 0.007 uM ml-1. The Convulsion (Mus musculus [3]) was 0%, the MABP (Canis familiaris [28]) was 90 mmHg and the Blood level (Canis familiaris [29]) was 0.016 uM ml-1. It also gave an MABP (Canis familiaris [30]) of 90 mmHg, a mortality [5] of 0% and a Ventricular rate (Canis familiaris [31]) of 147 beats min-1. It also gave an MABP (Canis familiaris [32]) of 80 mmHg, an Etopic beats (Canis familiaris [33]) of 0% and a Cumulative dose (Canis familiaris [34]) of 0.063. It also gave a Ventricular rate (Canis familiaris [35]) of 168 beats min-1, an Ataxia (Mus musculus [6]) of 0% and a Protection (Mus musculus [7]) of 100%. The Ventricular rate (Canis familiaris [36]) was 153 beats min-1, the Etopic beats (Canis familiaris [37]) was 2% and the MABP (Canis familiaris [38]) was 70 mmHg.

In the case of `CCN(CC)CCCCCN1C(=O)CC2(CCCc3ccccc32)C1=O` (racemic), the ED50 (Mus musculus [23]) is reported as 240 µmol/kg, the “Loss of righting reflex” value (Mus musculus [2]) is reported as 0% and the Convulsion (Mus musculus [3]) is reported as 0%. The mortality [5] was 0%, the Ataxia (Mus musculus [6]) was 0% and the Protection (Mus musculus [7]; 100 mg/kg) was 80%.

With `Cc1cccc(C)c1NC(=O)C(C)N` (stereo not given) [TOCAINIDE] the ED50 (Mus musculus [39]) was 760 µmol/kg, the ED50 (Mus musculus [23]) was 1300 µmol/kg and the Ventricular rate (Canis familiaris [40]) was 148 beats min-1. For the same compound, the Ectopic beats (Canis familiaris [41]) was 2%, the “Loss of righting reflex” value (Mus musculus [2]) was 0% and the Convulsion (Mus musculus [3]) was 0%. The mortality [5] was 0%, the MABP (Canis familiaris [42]) was 108 mmHg and the Cumulative dose (Canis familiaris [34]) was 0.3. For the same compound, the Ataxia (Mus musculus [6]) was 10% and the Protection (Mus musculus [7]) was 20%.
